# The source made the active and inactive calls. The rule behind the calls is not given here.
# Tests used:
# Enterococcus faecalis = assay: Antimicrobial activity against vancomycin-resistant Enterococcus faecalis isolate F177 assessed as inhibition of bacterial biofilm after 18 hrs by broth microdilution method; type: functional
# In short: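 Biofilm MBIC on tissue culture-treated polystyrene 96-well plates. Twofold dilutions, 0.2 to 100 μM final, with 2% DMSO final. Inoculum was an overnight culture diluted 1:100 (~5 × 10^6 cells/well) in 0.5× TSB plus 1% glucose, grown 18 h at 37°C. Wells washed, heat-fixed 60°C 60 min, stained with 0.06% crystal violet, OD600 read. MBIC is the lowest concentration giving ≥80% inhibition versus untreated; geometric mean of ≥3 experiments.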
# Staphylococcus aureus = assay: Antimicrobial activity against Staphylococcus aureus ATCC 35556 assessed as inhibition of primary adhesion of bacterial biofilm to silicone disk at MBIC after 30 mins by fluorescence emission using BaclLight Live Dead stain
Compound,MBIC (Enterococcus faecalis) [µM],inhibition (Staphylococcus aureus)
CCOc1cc(/C=C2\SC(=S)N(c3cccnc3)C2=O)ccc1O,19.8,
CCOc1cc(/C=C2\SC(=S)N(c3ccc(F)cc3)C2=O)ccc1O,,Active

# Source: ChEMBL document CHEMBL1649230, “Aryl rhodanines specifically inhibit staphylococcal and enterococcal biofilm formation” (Antimicrob Agents Chemother, 2009)
